From paper PMC4010123 (Neuron, 2014)
Entries after “also recorded” stand apart in the source; their conditions may differ.

Columns and labels:
NR2B [1] = details: infusion into dorsal hippocampus; ref Zhang et al., 2008; cited from earlier work
[2] = test system: NMDAR / NR2B component of NMDAR-EPSC; test: Whole-cell voltage-clamp NMDAR-EPSC, CA1 pyramidal neurons in hippocampal slices; type: cell-based, mouse
How it was run: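 Acute mouse hippocampal slices were pretreated with vehicle or Cdk5 inhibitor. Whole-cell voltage-clamp recordings of synaptically evoked NMDAR-EPSCs were made from CA1 pyramidal neurons, first without and then with the NR2B blocker ifenprodil. The ifenprodil-sensitive part was taken as the NR2B component; decay kinetics were also measured.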

GFP-NR2B = test: Cell surface GFP-NR2B in dendrites of cultured hippocampal neurons; type: cell-based, rat; details: NR2B siP 2 μM, 30 min, vs control peptide (S1116A); n = 49–64 cells
[3] = test system: Cdk5 (substrate inhibitor-1); test: In vitro phosphorylation of inhibitor-1 by Cdk5; type: biochemical; details: Figure S3A
[4] = test system: Cdk5-NR2B protein-protein interaction; test: Co-immunoprecipitation of Cdk5 and NR2B from hippocampal slices; type: cell-based, mouse; details: 4 pooled slices per sample
How it was run: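 Acute mouse hippocampal slices were treated in Mg2+-free Krebs buffer with test peptide, scrambled peptide or Cdk5 inhibitor. Four slices were pooled per sample for NR2B–Cdk5 co-immunoprecipitation and immunoblotting, with Cdk5 input shown.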

NR2B [5] = test: Cell surface biotinylation of NR2B in hippocampal slices; type: cell-based, mouse; details: n = 4
NR2B [6] = test: NR2B cell surface expression in siP-infused hippocampal area CA1; type: in vivo; details: rat CA1, NR2B siP vs scramble control; 4 pooled tissue punches
How it was run: (§1)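 Sprague-Dawley rats received continuous bilateral dorsal hippocampal infusion of test or scrambled peptide by osmotic pump. Epifluorescent CA1 tissue punches were immunoblotted, with protease and phosphatase inhibitors present. P-S1116 was expressed as the P-S1116/total NR2B ratio. Cell surface NR2B was measured from 4 pooled punches per condition.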

[7] = test system: Ser1116 of NR2B phosphorylated by Cdk5; test: P-S1116 NR2B in acute striatal slices; type: cell-based; details: acute mouse striatal slices, NR2B siP (Figure S3C and D)
How it was run: (§2)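 Acute mouse striatal slices were treated in Mg2+-free Krebs buffer with polyarginine (R7)-tagged test peptide (0–100 μM, 0–180 min). Lysates were prepared with protease and phosphatase inhibitors and immunoblotted. For NR2B, P-S1116 was expressed as the P-S1116/total NR2B ratio; for DARPP-32, phospho-Thr75 was probed with total DARPP-32.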

NR2B or Cdk5 = test: NR2B and Cdk5 expression levels in hippocampal slices; type: cell-based, mouse; details: NR2B siP
How it was run: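 Mouse hippocampal slices treated in Mg2+-free Krebs buffer with the test peptide (0–100 μM, 0–180 min) or a scrambled control peptide. NR2B–Cdk5 association was assessed by co-immunoprecipitation using 4 pooled slices per sample. NR2B and Cdk5 levels were immunoblotted, with loading shown.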

Sprague-Dawley rats = test: Fear conditioning in rats, chronic infusion into dorsal hippocampus; type: in vivo, rat; details: for conditioned fear response at 96 h: extinction trial, both groups (siP and scrambled) (Figure S4E)
How it was run: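 Two-month-old Sprague-Dawley rats received continuous bilateral dorsal hippocampal infusion by mini-osmotic pump, starting 24 h before training. Training: 2 min exploration, then a 30 s tone (90 dB, 10 kHz) co-terminating with a foot shock (2 s, 0.7 mA); 2 min more in the box. Context tests: 5 min at 24, 48, 72 and 96 h. Tone recall at 27 h in a novel vanilla context (3 min, then 3 min tone). Freezing was time-sampled every 5 s, blind. After extinction and pump expiry, rats were retrained (0.7 mA) and context-tested 24 h later.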

rats = test: Nociception, pain threshold and motor reflexes; type: in vivo, rat; details: chronic infusion (Figure S4B and C)
How it was run: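 Rats received continuous bilateral infusion of the test peptide or a scrambled control into dorsal hippocampus by mini-osmotic pump, starting 24 h before fear conditioning. Nociception was scored as the foot-shock threshold that elicits flinching, jumping and vocalizing in the conditioning box; a tail flick test was also used. Scoring was blind. Data are mean ± SEM.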

[8] = test system: Thr75 DARPP-32 (Cdk5 substrate); test: phospho-Thr75 DARPP-32 in acute brain slices; type: cell-based, mouse; details: acute striatal slices, NR2B siP (Figure S3C and D)
How it was run: as §2

[9] = test system: Cdk5 (substrate recombinant NR2B, Ser1116); test: In vitro phosphorylation of Ser1116 NR2B by Cdk5; type: biochemical; details: immunoblot
Ser1116 of NR2B [10] = test: P-S1116 in siP-infused hippocampal area CA1; type: in vivo; details: rat CA1, NR2B siP vs scramble control; n = 4
How it was run: as §1

[11] = test system: NR2B component of NMDAR EPSC; test: Ifenprodil-sensitive NR2B component of NMDAR EPSC in slices; type: cell-based; details: slices incubated with NR2B siP vs scramble control; n = 6–7
NMDAR/AMPAR EPSC = test: NMDA/AMPA EPSC ratio in cortical slices; type: cell-based; details: cortical slices (pyramidal neurons), NR2B siP vs scrambled control; n = 12–16
[12] = test system: hippocampal CA3-CA1 pathway (fEPSP); test: Extracellular field recordings, CA3-CA1 fEPSP slope in hippocampal slices; type: cell-based, mouse; details: for fEPSP slope, effect of NR2B siP in presence of Ro 25–6981: Ro 25–6981 3 μM, added 10 min before Pen siP (2 μM, 30 min)
How it was run: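 Hippocampal slices were used; wild-type slices came from 3-month-old C57BL/6 mice. CA1 fEPSPs were evoked by bipolar Schaffer collateral stimulation (0.1 ms pulses at 0.033 Hz) at the intensity giving 50% of maximal slope. After a stable baseline, Pen-tagged test or control peptide was perfused for 30 min. Where used, Ro 25–6981 (3 μM) perfusion began 10 min before peptide. Read-out: percent change from baseline fEPSP slope.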

mice = test: Fear conditioning in mice, acute infusion into dorsal hippocampus; type: in vivo, mouse
Ser1116 of NR2B [13] = test: P-S1116 NR2B in CA1 after siP infusion and fear conditioning; type: in vivo; details: NR2B siP infusion (Figure S5A)
How it was run: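 Test peptide or control peptide was infused into dorsal hippocampus before fear conditioning. Animals were killed 1 h after training, and CA1 lysates were prepared with protease and phosphatase inhibitors. P-S1116 and total NR2B were measured by quantitative immunoblot and reported as the P-S1116/total NR2B ratio. Data are mean ± SEM.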

NR2B-Cdk5 interaction = test: Pull-down of Cdk5 by recombinant GST-tagged NR2B in vitro; type: binding; details: n = 3
[14] = test system: Ser1116 of NR2B phosphorylated by Cdk5; test: P-S1116 NR2B in acute hippocampal slices; type: cell-based, mouse
total NR2B = test: Total NR2B levels in hippocampal slices; type: cell-based, mouse; details: acute hippocampal slices, NMDA 50 or 100 μM, 15 min
How it was run: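 Acute mouse hippocampal slices were exposed to NMDA (50 or 100 μM, 15 min) in Mg2+-free Krebs buffer. Lysates were prepared with protease and phosphatase inhibitors and immunoblotted for total NR2B.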

[15] = slices from Cdk5 cKO mice, NR2B siP 2 μM, 30 min, n = 3

CC(C(O)c1ccc(O)cc1)N1CCC(Cc2ccccc2)CC1 (stereo not shown) [ifenprodil]
contextual fear learning (NR2B [1]): impair contextual fear learning
locomotor or anxiety-related behavior (NR2B [1]): but not locomotor or anxiety-related behavior
reduction of NMDAR-EPSC by ifenprodil in control slices ([2]; controls (vehicle), n = 6–7): 20%
reduction of NMDAR-EPSC by ifenprodil in CP681301-treated slices ([2]; slices treated with CP681301, n = 6–7): 33%

RRPPRSPDHKRYFRDKE [NR2B siP]
cell surface GFP-NR2B levels, increase, siP (GFP-NR2B): 1.5 fold
in vitro phosphorylation of inhibitor-1 [3]: did not inhibit
Cdk5-NR2B co-immunoprecipitation / interaction [4]: disrupts NR2B-Cdk5 interaction; also recorded: effectively blocked subsequent co-immunoprecipitation of Cdk5 and NR2B
NR2B cell surface levels, increase, siP (NR2B [5]; NR2B siP 1 h, 100 μM): 3.3 fold
NR2B cell surface levels (NR2B [5]; NR2B siP or Scramble 1 h, 100 μM, or CP681301 1 h, 50 μM): increased
NR2B cell surface expression (NR2B [6]): increases NR2B cell surface expression
P-S1116 in striatal slices [7]: time-dependently reduced P-S1116
levels of NR2B or Cdk5 expression (NR2B or Cdk5): did not alter levels of NR2B or Cdk5 expression
contextual memory enhancement during extinction trials (Sprague-Dawley rats; rats, 48 and 72 h after initial training (Figure S4D and E)): contextual memory enhancement persisted
tone-induced freezing (Sprague-Dawley rats; rats, chronic infusion, 27 h after conditioning): no effect
conditioned fear response at 96 h (Sprague-Dawley rats; rats): extinguished by 96 h for both groups
contextual fear memory 24 h after re-training (Sprague-Dawley rats; rats, re-trained after extinction and expiration of pump (Figure S4F)): increased
contextual fear memory (Sprague-Dawley rats; two-month-old rats, chronic infusion, n = 20): improved contextual fear memory
nociception, pain threshold, or motor reflexes (rats): neither NR2B siP, nor scrambled control affected nociception, pain threshold, or motor reflexes
phosphorylation state of Thr75 DARPP-32 [8]: no effect
in vitro phosphorylation of Ser1116 NR2B by Cdk5 [9]: dose-dependently inhibits
P-S1116 in infused region (Ser1116 of NR2B [10]): reduces P-S1116
ifenprodil-sensitive NR2B component of NMDAR EPSC, increase [11]: 1.5 fold
NMDA/AMPA EPSC ratio, increase (NMDAR/AMPAR EPSC): 1.8 fold
fEPSP slope, effect of NR2B siP in presence of Ro 25–6981 ([12]; n = 3): did not show a significant effect
fEPSP slope, steady state after washout, relative to control treated slices ([12]; hippocampal slices, after washout of NR2B siP (Pen siP), vs control peptide): 1.6 fold
fEPSP slope in Cdk5 cKO, effect [12, 15]: almost absent in Cdk5 cKO mice
fEPSP slope in Cdk5 cKO, increase [12, 15]: 1.2 fold
freezing levels in context test, acute compared with chronic infusion (mice; 3 month-old mice, acute infusion): comparable to the levels observed with chronic infusion
freezing in the tone test (mice; 3 month-old mice, acute infusion 90 min prior to conditioning, n = 6–10): not freezing to tone; also recorded: did not reveal any significant changes
contextual fear memory, increase, aged mice (mice; 14 month-old mice, acute infusion 90 min prior to training, vs control peptide or non-infused cannulated controls (Figure S5B)): 1.7 fold
P-S1116 NR2B in CA1 one hour post-training (Ser1116 of NR2B [13]): decreased P-S1116 NR2B in CA1 one hour post-training
block of pull-down of Cdk5 by GST-tagged NR2B (NR2B-Cdk5 interaction): most potently blocked the pull-down of Cdk5; also recorded: dose-dependently disrupts NR2B-Cdk5 binding in vitro

RRRSYFHKEDRPPRDK [scrambled, reference compound]
Cdk5-NR2B co-immunoprecipitation / interaction [4]: did not affect Cdk5-NR2B interactions
conditioned fear response at 96 h (Sprague-Dawley rats; rats): extinguished by 96 h for both groups
nociception, pain threshold, or motor reflexes (rats): neither NR2B siP, nor scrambled control affected nociception, pain threshold, or motor reflexes
in vitro phosphorylation of Ser1116 NR2B by Cdk5 [9]: did not attenuate Ser1116 phosphorylation in vitro
in vitro phosphorylation of Ser1116 NR2B by Cdk5 ([9]; listed as scramble): no effect

CN[C@H](CC(=O)O)C(=O)O [NMDA, N-methyl-D-aspartate]
P-S1116 normalized to total NR2B ([14]; acute hippocampal slices, NMDA 50 or 100 μM, 15 min, n = 4): dose-dependently attenuated P-S1116
total NR2B levels (total NR2B): reduced total NR2B levels

C[C@@H](CN1CCC(Cc2ccccc2)CC1)[C@@H](O)c1ccc(O)cc1 [Ro25–6981]
contextual fear learning (NR2B [1]): impair contextual fear learning
locomotor or anxiety-related behavior (NR2B [1]): but not locomotor or anxiety-related behavior
fEPSP slope, effect of NR2B siP in presence of Ro 25–6981 ([12]; n = 3): blocked

C=C1[C@@H](O)[C@@H]2O[C@]3(CC[C@H](/C=C/[C@@H](C)[C@@H]4CC(C)=C[C@@]5(O[C@H](C[C@@](C)(O)C(=O)O)CC[C@H]5O)O4)O3)CC[C@H]2O[C@@H]1[C@@H](O)C[C@H](C)[C@H]1O[C@@]2(CCCCO2)CC[C@H]1C [okadaic acid]
ability of NMDA to reduce P-S1116 in presence of okadaic acid ([14]; hippocampal slices, PP2A/PP1 inhibitor okadaic acid + NMDA (Figure S2C)): attenuated
